One may read the EC50 as the concentration giving half of the maximal effect. What is called IC50 is the concentration needed to halve the response being measured.

Here are results for four compounds from article PMC7089137 (Pharmaceutical Chemistry Journal, 2019).

In brackets after ≈: the same amount, converted by molar mass.

In one experiment the test system is Vaccina virus. Description: microbe, parasite or virus in culture. In kind it is cell-based, vaccinia virus Lederle strain. To be noted: Orthopoxvirus vaccinia, HEL, read-out: EC50 Vaccina virus.
The test system of another experiment is Para influenza-3 virus. In words: Inhibition of virus-induced cytopathicity, parainfluenza-3 virus in Vero. In kind it is cell-based. For orientation: Cytopathic effects are the visible damage that an infection or toxin causes in cultured cells.
A further experiment concerns Reo virus-1. Description: Inhibition of virus-induced cytopathicity, reovirus-1 in Vero. In kind it is cell-based. Particulars: Vero cell cultures.
Another experiment relates to Sindbis virus. Description: Inhibition of virus-induced cytopathicity, Sindbis virus in Vero. In kind it is cell-based. Particulars: Vero cell cultures.
A further experiment concerns Punta Toro virus. Description: Inhibition of virus-induced cytopathicity, Punta Toro virus in Vero. In kind it is cell-based. To be noted: Vero cell cultures.
In experiment [1] the test system is human cervix carcinoma HeLa cells. In words: Cytostatic assay, inhibition of HeLa cell proliferation. Particulars: 72 h, read-out: IC50 HeLa. In kind it is cell-based. In a few lines: (§1)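 Each well is seeded with (5–7.5) × 10^4 tumor cells and exposed to test compound at 100, 20, 4, 0.8, 0.16 and 0.032 μg/mL (5-fold dilutions). Cells grow at 37°C in humidified CO2: 48 h for murine L1210, 72 h for human CEM and HeLa. They are then counted with a Coulter counter. IC50 is the concentration halving proliferation, reported as mean ± SD of at least two to three independent experiments. Cisplatin is the reference.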

The subject of experiment [2] is L1210, CEM and HeLa cells. Description: Cytostatic activity over the three tumor cell lines. In kind it is cell-based. In a few lines:
as §1

As for `CSc1ccc(NC(=S)NN)cc1` [II, N-(4-methylsulfanylphenyl)hydrazinecarbothioamide], the EC50 in the experiment on Vaccina virus fell in the range of 45 to 50 µg/mL (≈ 211 to 234 µM).

For `N#Cc1ccc(NC(=S)NN)cc1` [I, N-(4-cyanophenyl)hydrazinecarbothioamide], the EC50 with Vaccina virus lay within 45 to 50 µg/mL (≈ 234 to 260 µM).

For `N#Cc1ccc(NC(=S)NN=Cc2ccc(N(CCCl)CCCl)cc2)cc1` [Ig, 2-{4-[Bis(2-chloroethyl)amino]benzylidene}-N-(4-cyanophenyl)hydrazinecarbo thioamide], the “inhibitory activity against parainfluenza virus-3 (in words)” value in the experiment with Para influenza-3 virus is reported as “no inhibitory activity”. Also, in the experiment with Reo virus-1, the “inhibitory activity against reovirus-1 (in words)” value was “no inhibitory activity”. Moreover, the “inhibitory activity against Sindbis virus (in words)” value in the experiment with Sindbis virus is recorded as “no inhibitory activity”. Further, in the experiment on Punta Toro virus, the “inhibitory activity against Punta Toro virus (in words)” value is on record as “no inhibitory activity”. Also, the IC50 in experiment [1] is 0.3 µg/mL (≈ 0.714 µM); in experiment [2] (read-out: IC50 cytostatic activity), 0.3 to 2.5 µg/mL (≈ 0.714 to 5.95 µM).

On to `N#Cc1ccc(NC(=S)NN=Cc2ccccc2)cc1` [Ia, 2-Benzylidene-N-(4-cyanophenyl)hydrazinecarbothioamide], for which the “cytostatic activity (in words)” value in experiment [2] (tumor cell lines L1210, CEM, HeLa) is on record as “did not show cytostatic activity”.
